Data: ChEMBL document CHEMBL1255502, “A nonazole CYP51 inhibitor cures Chagas' disease in a mouse model of acute infection” (Antimicrob Agents Chemother, 2010)
Active and inactive are the calls of the source. The rule behind the calls is not given here.

Experiments:
[1] = molecular target: Sterol 14-alpha demethylase (Trypanosoma cruzi (strain CL Brener)) (UniProt Q7Z1V1); assay: Inhibition of sterol 14-alpha-demethylase in Trypanosoma cruzi amastigotes infected in BESM cell assessed as cell death at 0.25 uM after 72 hrs by electron microscopy
Chain of Sterol 14-alpha demethylase (Trypanosoma cruzi (strain CL Brener)) (Q7Z1V1 whole entry, looked up, the tested form may be a part): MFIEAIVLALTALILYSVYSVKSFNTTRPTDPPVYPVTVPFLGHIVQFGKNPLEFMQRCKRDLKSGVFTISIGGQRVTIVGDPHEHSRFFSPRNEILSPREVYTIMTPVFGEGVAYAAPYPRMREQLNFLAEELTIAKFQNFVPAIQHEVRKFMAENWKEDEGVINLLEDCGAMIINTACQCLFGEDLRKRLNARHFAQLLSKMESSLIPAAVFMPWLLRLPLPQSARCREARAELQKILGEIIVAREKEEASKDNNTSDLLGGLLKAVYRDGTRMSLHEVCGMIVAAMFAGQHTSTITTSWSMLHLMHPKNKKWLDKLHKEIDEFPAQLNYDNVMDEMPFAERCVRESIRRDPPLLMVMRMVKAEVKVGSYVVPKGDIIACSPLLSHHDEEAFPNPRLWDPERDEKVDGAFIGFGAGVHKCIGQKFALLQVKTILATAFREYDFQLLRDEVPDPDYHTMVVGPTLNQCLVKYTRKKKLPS

[2] = molecular target: Sterol 14-alpha demethylase (Trypanosoma cruzi (strain CL Brener)) (UniProt Q7Z1V1); assay: Inhibition of sterol 14-alpha-demethylase in Trypanosoma cruzi amastigotes infected in BESM cell assessed as abnormalities in nuclear DNA at 0.25 uM after 72 hrs by electron microscopy; format: cell-based
[3] = molecular target: Sterol 14-alpha demethylase (Trypanosoma cruzi (strain CL Brener)) (UniProt Q7Z1V1); assay: Inhibition of sterol 14-alpha-demethylase in Trypanosoma cruzi amastigotes infected in BESM cell assessed as abnormalities in nuclear membrane at 0.25 uM after 72 hrs by electron microscopy; format: cell-based
[4] = molecular target: Sterol 14-alpha demethylase (Trypanosoma cruzi (strain CL Brener)) (UniProt Q7Z1V1); assay: Inhibition of sterol 14-alpha-demethylase in Trypanosoma cruzi amastigotes infected in BESM cell assessed as appearance of large autophagic vesicles at 0.25 uM after 48 hrs by electron microscopy; format: cell-based
[5] = molecular target: Sterol 14-alpha demethylase (Trypanosoma cruzi (strain CL Brener)) (UniProt Q7Z1V1); assay: Inhibition of sterol 14-alpha-demethylase in Trypanosoma cruzi amastigotes infected in BESM cell assessed as swelling of nuclear membrane at 0.25 uM after 48 hrs by electron microscopy; format: cell-based
[6] = molecular target: Sterol 14-alpha demethylase (Trypanosoma cruzi (strain CL Brener)) (UniProt Q7Z1V1); assay: Inhibition of sterol 14-alpha-demethylase in Trypanosoma cruzi amastigotes infected in BESM cell assessed as blebbing of the cell membrane at 0.25 uM after 48 hrs by electron microscopy; format: cell-based
[7] = molecular target: Sterol 14-alpha demethylase (Trypanosoma cruzi (strain CL Brener)) (UniProt Q7Z1V1); assay: Inhibition of sterol 14-alpha-demethylase in Trypanosoma cruzi epimastigotes infected in BESM cells assessed as accumulation of lanosterol and eburicol precursors at 5 uM after 72 hrs; format: cell-based
Procedure, shortened: (§1)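 Log-phase epimastigotes were grown axenically in BHT medium (fetal bovine serum, brain heart infusion) and exposed to 5 μM compound for 72 h, with untreated parasites as the control. Pellets were washed in PBS, extracted in chloroform for 24 h at room temperature, BSTFA-derivatized, and sterols were analysed by GC-MS on a DB5-MS column (200→300°C at 15°C/min).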

[8] = molecular target: Sterol 14-alpha demethylase (Trypanosoma cruzi (strain CL Brener)) (UniProt Q7Z1V1); assay: Inhibition of sterol 14-alpha-demethylase in Trypanosoma cruzi epimastigotes infected in BESM cells assessed as reduction in episterol content at 5 uM after 72 hrs; format: cell-based; procedure, shortened: as §1
[9] = molecular target: Sterol 14-alpha demethylase (Trypanosoma cruzi (strain CL Brener)) (UniProt Q7Z1V1); assay: Inhibition of sterol 14-alpha-demethylase in Trypanosoma cruzi epimastigotes infected in BESM cells assessed as reduction in fecosterol content at 5 uM after 72 hrs; format: cell-based; procedure, shortened: as §1
[10] = molecular target: Sterol 14-alpha demethylase (Trypanosoma cruzi (strain CL Brener)) (UniProt Q7Z1V1); assay: Inhibition of sterol 14-alpha-demethylase in Trypanosoma cruzi amastigotes infected in BESM cells assessed as accumulation of lanosterol and eburicol precursors at 5 uM after 72 hrs; format: cell-based
Procedure, shortened: (§2)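 T. cruzi CA-I/72 amastigotes were grown in BESM cells in RPMI 1640 with 5% heat-inactivated FCS at 37°C under 5% CO2. Monolayers were infected for 24 h, then the medium was replaced with 5 μM compound or DMSO; noninfected BESM cells served as a control. Lipids were extracted with chloroform, TMS-derivatized with BSTFA for 2 h, and sterols identified by GC-MS from [M−90]+ and [M+73]+ ions.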

[11] = molecular target: Sterol 14-alpha demethylase (Trypanosoma cruzi (strain CL Brener)) (UniProt Q7Z1V1); assay: Inhibition of sterol 14-alpha-demethylase in Trypanosoma cruzi amastigotes infected in BESM cells assessed as reduction in episterol content at 5 uM after 72 hrs; format: cell-based; procedure, shortened: as §2
[12] = molecular target: Sterol 14-alpha demethylase (Trypanosoma cruzi (strain CL Brener)) (UniProt Q7Z1V1); assay: Inhibition of sterol 14-alpha-demethylase in Trypanosoma cruzi amastigotes infected in BESM cells assessed as reduction in fecosterol content at 5 uM after 72 hrs; format: cell-based; procedure, shortened: as §2
[13] = molecular target: Sterol 14-alpha demethylase (Trypanosoma cruzi (strain CL Brener)) (UniProt Q7Z1V1); assay: Inhibition of sterol 14-alpha-demethylase in Trypanosoma cruzi epimastigotes infected in BESM cell assessed as abnormalities in nuclear membrane at 0.25 uM after 72 hrs by electron microscopy; format: cell-based
[14] = molecular target: Sterol 14-alpha demethylase (Trypanosoma cruzi (strain CL Brener)) (UniProt Q7Z1V1); assay: Inhibition of sterol 14-alpha-demethylase in Trypanosoma cruzi epimastigotes infected in BESM cell assessed as abnormalities in nuclear DNA at 0.25 uM after 72 hrs by electron microscopy; format: cell-based
[15] = molecular target: Sterol 14-alpha demethylase (Trypanosoma cruzi (strain CL Brener)) (UniProt Q7Z1V1); assay: Inhibition of sterol 14-alpha-demethylase in Trypanosoma cruzi epimastigotes infected in BESM cell assessed as cell death at 0.25 uM after 72 hrs by electron microscopy; format: cell-based
[16] = molecular target: Sterol 14-alpha demethylase (Trypanosoma cruzi (strain CL Brener)) (UniProt Q7Z1V1); assay: Inhibition of sterol 14-alpha-demethylase in Trypanosoma cruzi epimastigotes infected in BESM cell assessed as effect on cell division at 0.25 uM after 72 hrs by electron microscopy; format: cell-based
[17] = system: Trypanosoma cruzi; assay: Antimicrobial activity against Trypanosoma cruzi infected in C3H mouse at 50 mg/kg, ip BID administered 24 hrs post infection measured after 12 days; format: functional, organism-based; set-up: dose 50 mg/kg
Procedure, shortened: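 Female C3H mice (7–8 weeks, 17.5–18.0 g, five per group) infected i.p. with 10⁶ tissue-culture trypomastigotes of T. cruzi CA-I/72. The cruzain cysteine-protease inhibitor was given from 24 h postinfection: i.p. in 100 μl of 30% DMSO–70% ddH₂O, twice daily for 30 days. An untreated infected group served as control. Clinical signs (ascites, hind-leg weakness) were assessed at day 12 postinfection.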

[18] = system: Trypanosoma cruzi; assay: Antimicrobial activity against Trypanosoma cruzi infected in C3H mouse at 40 mg/kg, ip BID administered 24 hrs post infection measured after 12 days; format: functional, organism-based; set-up: dose 40 mg/kg
Procedure, shortened: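 Female C3H mice (7–8 weeks, 17.5–18.0 g, five per group) infected i.p. with 10⁶ tissue-culture trypomastigotes of T. cruzi CA-I/72. Dosing began 24 h postinfection: i.p. in 100 μl of 60% DMSO–40% ddH₂O, twice daily for 30 days. An untreated infected group served as control. Mice were scored for clinical signs (ascitic abdomen, hind-leg weakness) at day 12 postinfection.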

[19] = molecular target: Sterol 14-alpha demethylase (Trypanosoma cruzi (strain CL Brener)) (UniProt Q7Z1V1); details: BESM, 10 uM
[20] = molecular target: Sterol 14-alpha demethylase (Trypanosoma cruzi (strain CL Brener)) (UniProt Q7Z1V1); details: BESM, 10 uM; remark: listed apart in the source
[21] = molecular target: Sterol 14-alpha demethylase (Trypanosoma cruzi (strain CL Brener)) (UniProt Q7Z1V1); details: BESM, 10 uM; remark: listed apart in the source
[22] = molecular target: Sterol 14-alpha demethylase (Trypanosoma cruzi (strain CL Brener)) (UniProt Q7Z1V1); details: BESM, 10 uM; remark: listed apart in the source
[23] = molecular target: Sterol 14-alpha demethylase (Trypanosoma cruzi (strain CL Brener)) (UniProt Q7Z1V1); details: BESM, 10 uM; remark: listed apart in the source
[24] = molecular target: Sterol 14-alpha demethylase (Trypanosoma cruzi (strain CL Brener)) (UniProt Q7Z1V1); details: BESM, 10 uM; remark: listed apart in the source
[25] = molecular target: Sterol 14-alpha demethylase (Trypanosoma cruzi (strain CL Brener)) (UniProt Q7Z1V1); details: BESM, 10 uM; remark: listed apart in the source
[26] = molecular target: Sterol 14-alpha demethylase (Trypanosoma cruzi (strain CL Brener)) (UniProt Q7Z1V1); details: BESM, 10 uM; remark: listed apart in the source
[27] = molecular target: Sterol 14-alpha demethylase (Trypanosoma cruzi (strain CL Brener)) (UniProt Q7Z1V1); details: BESM, 10 uM; remark: listed apart in the source
[28] = molecular target: Sterol 14-alpha demethylase (Trypanosoma cruzi (strain CL Brener)) (UniProt Q7Z1V1); details: BESM, 10 uM; remark: listed apart in the source

For `CC[C@@H]([C@H](C)O)n1ncn(-c2ccc(N3CCN(c4ccc(OC[C@@H]5CO[C@@](Cn6cncn6)(c6ccc(F)cc6F)C5)cc4)CC3)cc2)c1=O`, the inhibition [1] was “Active”, the inhibition [2] was “Active” and the inhibition [3] was “Active”. For the same molecule, the inhibition [4] was “Active”, the inhibition [5] was “Active” and the inhibition [6] was “Active”. The inhibition [7] was “Active”, the inhibition [8] was “Active” and the inhibition [9] was “Active”. For the same molecule, the inhibition [10] was “Active”, the inhibition [11] was “Active” and the inhibition [12] was “Active”. For the same molecule, the inhibition [13] was “inactive”, the inhibition [14] was “inactive” and the inhibition [15] was “inactive”. The inhibition [16] was “inactive”.

With `CN1CCN(C(=O)N[C@@H](Cc2ccccc2)C(=O)N[C@H](/C=C/S(=O)(=O)c2ccccc2)CCc2ccccc2)CC1` the Activity [17] was “Active”.

`CC1CCC(C(=O)NC(Cc2c[nH]c3ccccc23)C(=O)Nc2ccncc2)CC1` (centres undefined) was tested, and the inhibition [7] was “Active”, the inhibition [8] was “Active” and the inhibition [9] was “Active”. For the same molecule, the inhibition [10] was “Active”, the inhibition [11] was “Active” and the inhibition [12] was “Active”. For the same molecule, the Activity [18] was “Active”, the inhibition [19] was “Active” and the inhibition [20] was “inactive”. For the same molecule, the inhibition [21] was “inactive”, the inhibition [22] was “inactive” and the inhibition [23] was “Active”. For the same molecule, the inhibition [24] was “Active”, the inhibition [25] was “Active” and the inhibition [26] was “Active”. For the same molecule, the inhibition [27] was “Active” and the inhibition [28] was “inactive”.
